Laboratory results: ChEMBL document CHEMBL4138058, “Design and synthesis of novel selective estrogen receptor degradation inducers based on the diphenylheptane skeleton” (Medchemcomm, 2017)

Key:
Format in all cases: cell-based
[1] = biological target: T1, Vitamin D3 receptor (Homo sapiens) (UniProt P11473); test: Downregulation of VDR expression in human MCF7 cells at 1 uM after 6 hrs in presence of proteasome inhibitor MG132 by Western blot method relative to lamin B
T1 sequence (whole entry): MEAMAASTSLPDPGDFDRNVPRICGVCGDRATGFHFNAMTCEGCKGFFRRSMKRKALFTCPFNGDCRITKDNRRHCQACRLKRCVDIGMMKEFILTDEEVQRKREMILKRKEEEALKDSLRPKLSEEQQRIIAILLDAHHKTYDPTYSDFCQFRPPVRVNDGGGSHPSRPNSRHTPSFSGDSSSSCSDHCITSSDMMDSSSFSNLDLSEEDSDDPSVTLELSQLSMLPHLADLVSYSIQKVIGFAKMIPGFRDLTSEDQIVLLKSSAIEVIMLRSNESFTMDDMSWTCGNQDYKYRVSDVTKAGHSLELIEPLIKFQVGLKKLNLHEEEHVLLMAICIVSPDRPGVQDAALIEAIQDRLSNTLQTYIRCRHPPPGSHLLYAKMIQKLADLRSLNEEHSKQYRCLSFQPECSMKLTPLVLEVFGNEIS
How it was run: (§1)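 MCF-7 cells kept in DMEM with 10% FBS, kanamycin and 10 μg/mL insulin, then exposed to compounds for 6 h. Lysates made in SDS buffer (0.1 M Tris-HCl pH 8.0, 10% glycerol, 1% SDS), boiled, BCA-normalized and run on SDS-PAGE. Blots probed with anti-ERα, AR, AhR or VDR and β-actin or lamin B. Chemiluminescence quantified as target/loading-protein ratio; means ± S.E., n=3.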

[2] = biological target: T2, Estrogen receptor (Homo sapiens, UniProt P03372); test: Antagonist activity at GAL4-fused human ERalpha LBD expressed in HEK293 cells assessed as inhibition of 17beta-estradiol-induced transcriptional activation after 16 to 20 hrs by luciferase reporter gene assay
T2 sequence (P03372 whole entry): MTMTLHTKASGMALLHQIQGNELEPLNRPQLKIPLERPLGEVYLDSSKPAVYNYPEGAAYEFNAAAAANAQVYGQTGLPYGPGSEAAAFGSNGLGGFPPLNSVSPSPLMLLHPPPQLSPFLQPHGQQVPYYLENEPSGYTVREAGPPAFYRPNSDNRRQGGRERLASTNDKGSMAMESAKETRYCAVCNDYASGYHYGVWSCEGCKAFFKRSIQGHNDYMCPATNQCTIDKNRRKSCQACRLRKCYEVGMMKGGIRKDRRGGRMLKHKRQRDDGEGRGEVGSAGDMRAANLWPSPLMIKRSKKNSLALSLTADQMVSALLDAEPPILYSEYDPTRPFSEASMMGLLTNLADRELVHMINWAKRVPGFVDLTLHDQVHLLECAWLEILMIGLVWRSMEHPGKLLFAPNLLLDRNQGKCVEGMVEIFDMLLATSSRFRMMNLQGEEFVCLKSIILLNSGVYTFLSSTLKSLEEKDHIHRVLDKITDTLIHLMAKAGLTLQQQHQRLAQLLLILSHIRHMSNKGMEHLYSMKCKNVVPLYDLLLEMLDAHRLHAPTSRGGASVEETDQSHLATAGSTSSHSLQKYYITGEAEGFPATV
How it was run: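 HEK293 cells grown in phenol red-free DMEM with 10% FBS at 37 °C, 5% CO2. Calcium phosphate co-transfection with GAL4-hERα LBD plasmid, MH100x4-tk-luciferase reporter and β-galactosidase normalization plasmid. Compounds added 8 h post-transfection with 0.3 nM 17β-estradiol; harvested 16–20 h later. Luciferase normalized to β-galactosidase; means of triplicate assays.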

[3] = biological target: T1, Vitamin D3 receptor (Homo sapiens); test: Downregulation of VDR expression in human MCF7 cells at 3 uM after 6 hrs in presence of proteasome inhibitor MG132 by Western blot method relative to lamin B; how it was run: as §1
[4] = biological target: T3, Androgen receptor (Homo sapiens) (UniProt P10275); test: Downregulation of androgen receptor expression in human MCF7 cells at 3 uM after 6 hrs in presence of proteasome inhibitor MG132 by Western blot method relative to lamin B; how it was run: as §1
T3 sequence (whole entry): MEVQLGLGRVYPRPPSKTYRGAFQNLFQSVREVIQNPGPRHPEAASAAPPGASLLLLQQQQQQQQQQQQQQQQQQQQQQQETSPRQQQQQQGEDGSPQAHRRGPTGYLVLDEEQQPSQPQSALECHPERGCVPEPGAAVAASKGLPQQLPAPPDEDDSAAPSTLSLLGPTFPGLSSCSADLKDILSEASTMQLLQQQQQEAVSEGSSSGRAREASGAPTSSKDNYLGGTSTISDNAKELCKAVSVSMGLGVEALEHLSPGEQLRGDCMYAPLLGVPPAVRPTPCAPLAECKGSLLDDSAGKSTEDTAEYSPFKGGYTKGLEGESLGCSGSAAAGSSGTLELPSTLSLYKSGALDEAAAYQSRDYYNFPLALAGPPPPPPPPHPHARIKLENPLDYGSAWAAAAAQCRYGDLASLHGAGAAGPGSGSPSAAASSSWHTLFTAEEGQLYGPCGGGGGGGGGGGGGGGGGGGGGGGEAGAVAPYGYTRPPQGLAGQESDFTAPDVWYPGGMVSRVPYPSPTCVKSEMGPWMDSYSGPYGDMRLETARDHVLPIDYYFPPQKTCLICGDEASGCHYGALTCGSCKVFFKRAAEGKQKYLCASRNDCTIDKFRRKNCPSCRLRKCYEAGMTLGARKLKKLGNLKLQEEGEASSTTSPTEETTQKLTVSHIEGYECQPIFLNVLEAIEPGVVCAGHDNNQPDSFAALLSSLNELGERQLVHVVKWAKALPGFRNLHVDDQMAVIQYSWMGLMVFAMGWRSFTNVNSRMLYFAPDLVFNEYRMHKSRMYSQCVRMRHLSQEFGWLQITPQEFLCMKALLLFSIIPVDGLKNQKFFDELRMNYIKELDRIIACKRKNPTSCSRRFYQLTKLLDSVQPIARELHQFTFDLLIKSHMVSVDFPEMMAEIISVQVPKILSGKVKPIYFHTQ

[5] = biological target: T1, Vitamin D3 receptor (Homo sapiens); test: Downregulation of VDR expression in human MCF7 cells at 10 uM after 6 hrs in presence of proteasome inhibitor MG132 by Western blot method relative to lamin B; how it was run: as §1
[6] = biological target: T4, Estrogen receptor (Homo sapiens) (UniProt P03372); test: Downregulation of ERalpha expression in human MCF7 cells at 1 uM after 6 hrs in presence of proteasome inhibitor MG132 by Western blot method relative to lamin B; how it was run: as §1
T4 sequence (whole entry): T2 sequence (P03372 whole entry)

- Activity [1]: 98%
- IC50 [2]: 0.045 µM
- Activity [3]: 83%
- Activity [4]: 78%
- Activity [5]: 86%
- Activity [6]: 117%
Compound: CCCCCCCCCCNCCOc1ccc(C(CCC)(CCC)c2ccc(O)c(C)c2)cc1C
